Source: article PMC3119721 (Biochemistry, 2011)
Each block holds one molecule with its values, some of them ahead of it.

Assays:
[1] = target: PduO-type ATP-dependent cob(I)alamin adenosyltransferase (ATR) (Methylorubrum extorquens, UniProt C5AZG1, DEL180-190); test: isothermal titration calorimetry; format: binding
Procedure, shortened: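 Recombinant His-tagged M. extorquens ATR, D180X mutant, expressed in E. coli BL21(DE3) and Ni-NTA purified. 40–45 μM protein in 50 mM HEPES pH 8, 0.3 M KCl, 10 mM MgCl2, 5% glycerol at 4 °C, titrated with 45 aliquots of 1–2 mM ATP or AdoCbl. KA, ΔH° and ΔS° were obtained from two-site (ATP) or single-site (AdoCbl) fits, in triplicate.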

[2] = tested on: Nc1ncnc2c1ncn2[C@@H]1O[C@H](COP(=O)(O)OP(=O)(O)OP(=O)(O)O)[C@@H](O)[C@H]1O; test: purified protein; format: biochemical, Methylorubrum extorquens; details: printed as D180X; 55 μM HOCbl (reduced to cob(I)alamin), ATP 0.5-300 μM
purified protein = substrate: Nc1ncnc2c1ncn2[C@@H]1O[C@H](COP(=O)(O)OP(=O)(O)OP(=O)(O)O)[C@@H](O)[C@H]1O; test: purified protein; format: biochemical, Methylorubrum extorquens; details: apparent; 55 μM HOCbl (reduced to cob(I)alamin), ATP 0.5-300 μM

Kd [1]: 480 ± 20 nM
Molecule: Nc1ncnc2c1ncn2[C@@H]1O[C@H](COP(=O)(O)OP(=O)(O)OP(=O)(O)O)[C@@H](O)[C@H]1O [ATP]

Molecule: PduO-type ATP-dependent cob(I)alamin adenosyltransferase (ATR) (Methylorubrum extorquens AM1; DEL180-190)
Km [2]: 9.5 ± 1.2 µM
kcat [2]: (2.5 ± 0.1) × 10^−1 s^−1
kcat/Km [2]: 27000 ± 1000 M⁻¹ s⁻¹

B1: PduO-type ATP-dependent cob(I)alamin adenosyltransferase (ATR) (Methylorubrum extorquens AM1) (protein)
chain: MVKLNRIYTRTGDQGTTGLANGERRSKADLRVEAYGTVDETNACIGLARLTAEPALDAMLARIQNDLFDLGADLATPPSDKPLGYEPLRIVPAQVQRLETEIDALNANIPPLKSFVLPGGSAAAAALHLARTVCRRAERLVVALSGVESEAISGEALQYLNRLSDFLFVASRAANRDGADDVLWVPGQNR
Km (purified protein): 8.4 ± 1.4 µM
